PfG6PD inh = PfG6PD enzyme inhibitors, primary screen, biochemical, fluorescence intensity, uHTS | glucose-6-phosphate dehydrogenase-6-phosphogluconolactonase (Plasmodium falciparum 3D7) | PfGluPho enzyme, NADPH resazurin-diaphorase fluorescence | inhibition, % at 20 µM | actives 0.78% (n = 350,000);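 active = inhibition reaching at least a set limit at 20 µM in the primary screen, cut at about 59% in these data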;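 note: 0% = DMSO wells with substrate and 100% = DMSO wells lacking glucose-6-phosphate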
APOBEC3G inh = APOBEC3G DNA deaminase inhibitors, primary screen, biochemical, fluorescence, single-stranded DNA substrate, uHTS. recombinant A3G, ssDNA deamination FAM/TAMRA fluorescence. AID 493012, 2011. actives 0.28% (n = 330,000). DNA dC->dU-editing enzyme APOBEC-3G (Homo sapiens), Q9HC16. inhibition, % at 20 µM;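 active = inhibition of at least 40% at 20 µM, with no more than 30% in the related APOBEC3A deaminase screen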;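 note: plate controls were DMSO wells with A3G for no effect and wells lacking A3G enzyme for full effect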
HKDC1 inhibitor = HKDC1 hexokinase inhibitors, primary screen, biochemical, fluorescence, uHTS; recombinant HKDC1, G6PDH/diaphorase resazurin coupled fluorescence; Q2TB90; inhibition, % at 20 µM; actives 0.16% (n = 340,000); AID 493160, 2011;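 active = inhibition above about 35% when tested at 20 µM, limit read from the data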;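 note: plate controls were DMSO wells with enzyme for no effect and DMSO wells lacking enzyme for full effect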
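Material – in-house recombinant HK5 (HKDC1) enzyme · Quantity – HKDC1 at 5 µg/mL · Buffer or medium – pH 8.0 Tris buffer with 10 mM MgCl2 · Reagent – glucose with 1 mM ATP · Dosing – single 20 µM dose · Times – reaction time 90 min, room temperature, protected from light · Technique – resorufin fluorescence at 613 nm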
UBC9 SUMO inh = inhibitors of in vitro SUMOylation cascade, primary screen, biochemical, HTRF, uHTS; SUMO-conjugating enzyme UBC9 (Homo sapiens), P63279; HTRF SUMOylation assay, SAE1/SAE2 + UBC9; inhibition, % at 35 µM; actives 0.36% (n = 290,000); in the data active = inhibition above about 50%, passing the limit was not always enough
Target sequence (P63279 whole entry, looked up): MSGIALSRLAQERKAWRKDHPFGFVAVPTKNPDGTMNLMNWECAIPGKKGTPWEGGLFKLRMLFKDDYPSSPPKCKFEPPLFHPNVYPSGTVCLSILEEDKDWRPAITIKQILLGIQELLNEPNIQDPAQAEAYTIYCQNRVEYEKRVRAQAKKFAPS
A3A deaminase = APOBEC3A ssDNA deaminase inhibitors, primary screen, selectivity assay for APOBEC3G inhibitor project, biochemical, FAM/TAMRA oligo cleavage fluorescence | DNA dC->dU-editing enzyme APOBEC-3A (Homo sapiens), P31941 | recombinant A3A, FAM/TAMRA ssDNA deamination fluorescence | inhibition, % at 20 µM | actives 0.41% (n = 330,000);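 active = at least 40% inhibition at 20 µM here, with at most 30% in a related deaminase screen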;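 note: plate controls were A3A with DMSO for no effect and wells lacking A3A enzyme for full effect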
Target sequence (P31941 whole entry, looked up): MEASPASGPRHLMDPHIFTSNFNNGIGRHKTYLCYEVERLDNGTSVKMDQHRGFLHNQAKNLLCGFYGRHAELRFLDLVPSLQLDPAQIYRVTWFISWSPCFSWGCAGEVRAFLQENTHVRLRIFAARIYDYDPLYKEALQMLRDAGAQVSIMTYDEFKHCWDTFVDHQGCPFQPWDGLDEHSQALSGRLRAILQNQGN
PfM18AAP inh-1 = PfM18AAP inhibitors, malaria aminopeptidase, primary screen, biochemical, QFRET, recombinant enzyme. H-Glu-NHMec fluorogenic cleavage. actives 1.2% (n = 290,000). inhibition, % at 7.35 µM;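 active = inhibition above the campaign mean inhibition over all tested compounds plus 3 SD, cut at about 28% in these data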;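 note: 0% = plate median of test compound wells and 100% = 2 mM ZnCl2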
PfM18AAP inh-2 = PfM18AAP inhibitors, malaria aminopeptidase, confirmation, biochemical, QFRET, recombinant enzyme, triplicate | actives 28% (n = 2,400) | inhibition, % at 7.35 µM | H-Glu-NHMec fluorogenic cleavage | shares compounds with PfM18AAP inh-1;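 active = mean inhibition over replicate wells above the hit cutoff set for the earlier primary screen, cut at about 29% in these data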;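 note: 0% = median of test compound wells and 100% = 2 mM ZnCl2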
CTSL1 confirm = cathepsin L1 inhibitors, retest, confirmation, counter-screen for PFM18AAP inhibitor project, biochemical, QFRET, triplicate; shares compounds with PfM18AAP inh-1; purified cathepsin L1, Z-Leu-Arg-MCA fluorescence; inhibition, % at 5.96 µM; 2,400 tested, under 10 active;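 active = average inhibition across replicates above the hit cutoff set in the earlier primary screen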;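 note: 0% = median of test compound wells and 100% = Z-Phe-Ala-diazomethylketone 1 µM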
The depositor's hits bear a star; · = no result given. This is a sample that favours compounds with a hit; in the whole collection about 2.4% have one here.

SMILES	PfG6PD inh	APOBEC3G inh	HKDC1 inhibitor	UBC9 SUMO inh	A3A deaminase	PfM18AAP inh-1	PfM18AAP inh-2	CTSL1 confirm
C=CCNC(=S)NNC(=O)c1cc(O)ccc1O	-15	-2	-10	-3	0	39*	29*	-8
O=C(NCCC1CCCC1)c1cccs1	6	-2	-6	-6	-3	53*	-39	-10
Oc1ccccc1N1CCN(c2ncccn2)CC1	10	-3	-7	1	-1	42*	-19	3
CCOc1cc(C2Nc3ccccc3NC3=C2C(=O)CC(C)(C)C3)ccc1O (stereo not given)	32	-6	16	17	-7	37*	-28	-8
CSc1ccc(C(=S)N2CCN(C(c3ccccc3)c3ccccc3)CC2)cc1	56	35	-2	17	0	41*	-5	-1
O=C(Nc1ccc(Oc2cccnc2)cc1)c1ccc([N+](=O)[O-])cc1	13	-1	1	8	1	-5	·	·
Oc1ccccc1C=NN1CCCCCC1	-4	·	-4	·	·	·	·	·
O=C1N/C(=C/c2cccn2-c2ccc(F)cc2)C(=O)N1Cc1ccccc1F	-16	1	-10	20	-3	-5	·	·
O=C(Nc1ccc(-c2noc(CCc3ccccc3)n2)cc1)c1ccco1	17	12	2	4	-1	-4	·	·
O=C(NNc1ccccc1[N+](=O)[O-])Nc1cccc(Cl)c1	36	-3	-4	0	3	33*	31*	0
CN(c1ccc(C(=O)Nc2cccnc2)cc1)S(=O)(=O)c1ccc(Cl)cc1	19	1	5	-4	1	-3	·	·
COc1cc(/C=C2\SC(=S)N(CC(=O)NC(C)(C)C)C2=O)cc(OC)c1OC	-2	·	12	0	·	9	·	·
CCOc1ccc(CCNC(=O)COC(=O)Cc2ccc(OC)c(OC)c2)cc1OCC	3	-6	-1	·	-3	·	·	·
COc1cccc(Nc2nc(-c3ccc(O)cc3)cs2)c1	14	-7	5	9	-2	43*	34*	-1
CC(C)(C)c1ccc(C(=O)NC(=S)NNC(=O)COc2ccccc2)cc1	-5	-5	-8	-22	-3	6	·	·
CC(C)C(=O)N(c1ccc2oc(=O)sc2c1)S(=O)(=O)c1cccs1	-8	-11	-31	5	-6	37*	-10	2
COc1ccc(/C(N)=N/OC(=O)c2ccco2)cc1OC	12	1	-3	10	3	1	·	·
CCCCCn1cnc2c(=S)nc(N)[nH]c21	43	2	-6	-8	-2	41*	-19	5
Nc1ccc2nc(CCc3ccccc3)[nH]c2c1	31	-6	-5	6	-1	4	·	·
O=c1[nH]c(/C=C\c2ccc(O)c(O)c2)nc(O)c1[N+](=O)[O-]	1	-6	0	9	-1	78*	76*	4
N#Cc1c(-c2ccc(F)cc2)cc(-c2ccccc2)nc1SCC(=O)NCC(=O)O	23	16	21	25	2	51*	6	6
O=C(NCCN1CCOCC1)c1ccc2c(c1)N(Cc1ccccc1F)C(=O)c1ccccc1S2	9	-9	0	3	-10	1	·	·

High-throughput results from PubChem BioAssay.
